Assay results taken from ChEMBL document CHEMBL3232844, “Synthesis and structure activity relationships of schweinfurthin indoles” (2014).

Key:
Type in all cases: functional
CCRF-CEM = assay: Cytotoxicity against human CCRF-CEM cells
HL-60(TB) = assay: Cytotoxicity against human HL-60(TB) cells
How it was run: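 Tested within the NCI 60-cell-line screen, with GI50 as the read-out. Values are the average of two independent experiments. The lowest concentration tested was 10 nM.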

K562 = assay: Cytotoxicity against human K562 cells
How it was run: (§1)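 Tested in a 60-cell-line human tumor panel screen; the read-out is growth inhibition, reported as GI50 for each cell line.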

MOLT-4 = assay: Cytotoxicity against human MOLT4 cells; how it was run: as §1
SR = assay: Cytotoxicity against human SR cells
How it was run: (§2)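 Cell line run as part of the 60-cell-line screening panel; growth inhibition was reported as a GI50 for each line.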

[1] = Cytotoxicity against human EKVX cells; how it was run: as §1
NCI-H226 = assay: Cytotoxicity against human NCI-H226 cells; how it was run: as §1
NCI-H23 = assay: Cytotoxicity against human NCI-H23 cells; how it was run: as §1
HCC 2998 = assay: Cytotoxicity against human HCC2998 cells; how it was run: as §1
HT-29 = assay: Cytotoxicity against human HT-29 cells; how it was run: as §1
KM12 = assay: Cytotoxicity against human KM12 cells; how it was run: as §1
SF-268 = assay: Cytotoxicity against human SF268 cells; how it was run: as §1
SF-295 = assay: Cytotoxicity against human SF295 cells; how it was run: as §1
SF-539 = assay: Cytotoxicity against human SF539 cells; how it was run: as §1
SNB-19 = assay: Cytotoxicity against human SNB19 cells; how it was run: as §1
SNB-75 = assay: Cytotoxicity against human SNB75 cells; how it was run: as §2
U-251 = assay: Cytotoxicity against human U251 cells; how it was run: as §2
M14 = assay: Cytotoxicity against human M14 cells; how it was run: as §1
MDA-MB-435 = assay: Cytotoxicity against human MDA-MB-435 cells; how it was run: as §1
NCI-H322M = assay: Cytotoxicity against human NCI-H322M cells; how it was run: as §1
NCI-H460 = assay: Cytotoxicity against human NCI-H460 cells; how it was run: as §1
[2] = read-out: pLC50 (the source's name) (converted)

Q: For `COc1cc(/C=C/c2cc(OC)c3cc[nH]c3c2)cc2c1O[C@]1(C)CC[C@@H](O)C(C)(C)[C@H]1C2`, which GI50 (CCRF-CEM) is on record?
A: 151 nM

Q: And the CC50 (CCRF-CEM; [2])?
A: > 100000 nM

Q: What about the GI50 (HL-60(TB)) of the same molecule?
A: 138 nM

Q: And the CC50 (HL-60(TB); [2])?
A: > 100000 nM

Q: And the TGI (HL-60(TB); read-out: pTGI (converted))?
A: 1320 nM

Q: And the GI50 (K562)?
A: 324 nM

Q: And the CC50 (K562; [2])?
A: > 100000 nM

Q: What about the TGI (K562; read-out: pTGI (converted)) of the same molecule?
A: 1380 nM

Q: What about the GI50 (MOLT-4) of the same molecule?
A: 91.2 nM

Q: And the CC50 (MOLT-4; [2])?
A: > 100000 nM

Q: What about the TGI (MOLT-4; read-out: pTGI (converted)) of the same molecule?
A: 490 nM

Q: What about the GI50 (SR) of the same molecule?
A: 302 nM

Q: And the CC50 (SR; [2])?
A: > 100000 nM

Q: What about the TGI (SR; read-out: pTGI (converted)) of the same molecule?
A: 5620 nM

Q: What about the GI50 [1] of the same molecule?
A: 537 nM

Q: And the CC50 [1, 2]?
A: > 100000 nM

Q: And the TGI ([1]; read-out: pTGI (converted))?
A: 6030 nM

Q: And the GI50 (NCI-H226)?
A: 1740 nM

Q: What about the CC50 (NCI-H226; [2]) of the same molecule?
A: 58900 nM

Q: What about the TGI (NCI-H226; read-out: pTGI (converted)) of the same molecule?
A: 7080 nM

Q: And the GI50 (NCI-H23)?
A: 692 nM

Q: What about the CC50 (NCI-H23; [2]) of the same molecule?
A: > 100000 nM

Q: What about the TGI (NCI-H23; read-out: pTGI (converted)) of the same molecule?
A: 3390 nM

Q: And the GI50 (HCC 2998)?
A: 2240 nM

Q: And the CC50 (HCC 2998; [2])?
A: 49000 nM

Q: What about the TGI (HCC 2998; read-out: pTGI (converted)) of the same molecule?
A: 11200 nM

Q: And the GI50 (HT-29)?
A: 288 nM

Q: And the CC50 (HT-29; [2])?
A: > 100000 nM

Q: What about the TGI (HT-29; read-out: pTGI (converted)) of the same molecule?
A: 1780 nM

Q: And the GI50 (KM12)?
A: 191 nM

Q: And the CC50 (KM12; [2])?
A: 3630 nM

Q: What about the TGI (KM12; read-out: pTGI (converted)) of the same molecule?
A: 468 nM

Q: And the GI50 (SF-268)?
A: 282 nM

Q: And the CC50 (SF-268; [2])?
A: 10000 nM

Q: And the TGI (SF-268; read-out: pTGI (converted))?
A: 10200 nM

Q: What about the GI50 (SF-295; read-out: GI50) of the same molecule?
A: 55 nM

Q: What about the GI50 (SF-295; read-out: pGI50 (converted)) of the same molecule?
A: 55 nM

Q: And the CC50 (SF-295; [2])?
A: 794 nM

Q: What about the TGI (SF-295; read-out: pTGI (converted)) of the same molecule?
A: 224 nM

Q: And the GI50 (SF-539)?
A: 141 nM

Q: What about the CC50 (SF-539; [2]) of the same molecule?
A: 3090 nM

Q: And the TGI (SF-539; read-out: pTGI (converted))?
A: 468 nM

Q: What about the GI50 (SNB-19) of the same molecule?
A: 676 nM

Q: What about the CC50 (SNB-19; [2]) of the same molecule?
A: > 100000 nM

Q: And the TGI (SNB-19; read-out: pTGI (converted))?
A: 7080 nM

Q: And the GI50 (SNB-75)?
A: 93.3 nM

Q: And the TGI (SNB-75; read-out: pTGI (converted))?
A: 468 nM

Q: What about the GI50 (U-251) of the same molecule?
A: 331 nM

Q: What about the CC50 (U-251; [2]) of the same molecule?
A: 31600 nM

Q: And the TGI (U-251; read-out: pTGI (converted))?
A: 3630 nM

Q: What about the GI50 (M14) of the same molecule?
A: 174 nM

Q: And the CC50 (M14; [2])?
A: 741 nM

Q: And the TGI (M14; read-out: pTGI (converted))?
A: 355 nM

Q: What about the GI50 (MDA-MB-435) of the same molecule?
A: 355 nM

Q: What about the CC50 (MDA-MB-435; [2]) of the same molecule?
A: > 100000 nM

Q: What about the TGI (MDA-MB-435; read-out: pTGI (converted)) of the same molecule?
A: 2570 nM

Q: What about the GI50 (NCI-H322M) of the same molecule?
A: 3550 nM

Q: What about the CC50 (NCI-H322M; [2]) of the same molecule?
A: > 100000 nM

Q: What about the TGI (NCI-H322M; read-out: pTGI (converted)) of the same molecule?
A: 37200 nM

Q: What about the GI50 (NCI-H460) of the same molecule?
A: 380 nM

Q: What about the CC50 (NCI-H460; [2]) of the same molecule?
A: 37200 nM

Q: What about the TGI (NCI-H460; read-out: pTGI (converted)) of the same molecule?
A: 2290 nM
